Activity calls are given as the source filed them. The calls are words filed in the database; no cut-off is given here.

One may read the T/C as the ratio of treated to control. The term LD50 denotes the dose at which mortality reaches 50%. Read a low LD50 as a more toxic substance.

In data set [1] the test system is L1210. Nature of the data set: In vivo antitumor activity against mouse L1210 cells in prognostic scoring system assessed as […] at 0.37 mg/kg, qd administered for 15 days relative to control. The format is functional. Particulars: L1210, 360 h, read-out: TGI.
Data set [2] has as its system W256. Briefly: Antitumor activity against rat Walker 256 cells intramuscularly allografted in rat assessed as tumor growth inhibition at 1.9 mg/kg, qd administered for 5 days relative to control. It counts as functional. To be noted: W256, im, 120 h, route intramuscular, read-out: TGI. An outline of the steps:
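Walker 256 carcinoma grown as a solid tumour in rats, with one injection daily for 5 days. Response is given as T/C %, the treated-group measure over the untreated-control tumour measure; a smaller value means more activity. Host toxicity is the mean net weight change of treated minus control animals, in grams.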

For data set [3], the system named is L1210. Nature of the data set: In vivo antitumor activity against mouse L1210 cells in prognostic scoring system assessed as survival rate at 3 mg/kg, qd administered for 15 days. The format is functional, organism-based. Set-up: dose 3 mg/kg. In outline:
(§1)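 L1210 leukaemia in mice, run as an ascites tumour system. Injections were once daily for 9 or 15 days, or as a single dose. Response is the increase in survival time, given as T/C %, treated over untreated controls; a larger value means more activity. Weight change is the treated-group mean minus the control-group mean, in grams.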

The test system of data set [4] is W256. Nature of the data set: Antitumor activity against rat Walker 256 cells intramuscularly allografted in rat assessed as survival rate at 1 mg/kg, qd administered for 5 days. The format is functional, organism-based. Set-up: dose 1 mg/kg. An outline of the steps:
(§2)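 Rats bearing Walker 256 carcinoma as a solid tumor; lines 1-8 use a cytoxan-resistant Walker 256 subline. Dosed once daily for 5 days. Treated (T) and untreated control (C) groups are compared, and the response is given as T/C percentage, reflecting increase in survival time. Host weight change is the average weight change of the test group minus that of the controls, in grams.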

In data set [5] the test system is Rattus norvegicus. Nature of the data set: Toxicity in rat allografted with rat Walker 256 cells intramuscularly assessed as change in body weight at 0.95 mg/kg, qd administered for 5 days. It counts as organism-based. Set-up: dose 0.95 mg/kg, route intramuscular. To be noted: in vivo, im, 120 h. An outline of the steps:
(§3)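 Walker 256 carcinoma solid-tumour system in rats (parent line, or the line resistant to cytoxan). Dosing was one injection per day for 5 days. Toxicity was taken as the average net body-weight change of the treated group minus the average net weight change of the untreated tumour-bearing controls, in grams.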

Data set [6] concerns Rattus norvegicus. Briefly: Toxicity in rat allografted with rat Walker 256 cells intramuscularly assessed as change in body weight at 1 mg/kg, qd administered for 5 days. Also on record: dose 1 mg/kg, route intramuscular. Particulars: in vivo, im, 120 h. The format is organism-based. In outline: as §3
The subject of data set [7] is W256. Briefly: Antitumor activity against rat Walker 256 cells intramuscularly allografted in rat assessed as tumor growth inhibition at 1 mg/kg, qd administered for 5 days relative to control. The format is functional. To be noted: W256, im, 120 h, route intramuscular, read-out: TGI. In outline:
(§4)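 Dosed once daily for 5 days. Response is tumor progression in treated (T) versus untreated control (C) animals, expressed as T/C percentage. Host weight change is reported as the average net weight change of the test group minus that of the controls, in grams.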

The subject of data set [8] is W256. Nature of the data set: Antitumor activity against rat Walker 256 cells intramuscularly allografted in rat assessed as survival rate at 0.47 mg/kg, qd administered for 5 days. The format is functional, organism-based. Set-up: dose 0.47 mg/kg. An outline of the steps: as §2
In data set [9] the test system is L1210. Nature of the data set: In vivo antitumor activity against mouse L1210 cells in prognostic scoring system assessed as tumor growth inhibition at 0.6 mg/kg administered 9 doses relative to control. The format is functional.
In data set [10] the test system is W256. Nature of the data set: Antitumor activity against rat Walker 256 cells intramuscularly allografted in rat assessed as tumor growth inhibition at 0.23 mg/kg, qd administered for 5 days relative to control. The format is functional. Particulars: W256, im, 120 h, route intramuscular, read-out: TGI. An outline of the steps:
as §4

The subject of data set [11] is W256. Nature of the data set: Antitumor activity against rat Walker 256 cells intramuscularly allografted in rat assessed as tumor growth inhibition. To be noted: W256, im. The format is functional. An outline of the steps:
as §4

In data set [12] the test system is W256. Briefly: Antitumor activity against rat Walker 256 cells intramuscularly allografted in rat assessed as survival rate at 1.9 mg/kg, qd administered for 5 days. Set-up: dose 1.9 mg/kg. It counts as functional, organism-based. An outline of the steps:
as §2

Data set [13] deals with Rattus norvegicus. Nature of the data set: Toxicity in rat allografted with rat Walker 256 cells intramuscularly assessed as change in body weight at 0.23 mg/kg, qd administered for 5 days. It counts as organism-based. Also on record: dose 0.23 mg/kg, route intramuscular. To be noted: in vivo, im, 120 h. An outline of the steps: as §3
In data set [14] the test system is Rattus norvegicus. Briefly: Toxicity in rat allografted with rat Walker 256 cells intramuscularly assessed as change in body weight at 1.9 mg/kg, qd administered for 5 days. Set-up: dose 1.9 mg/kg, route intramuscular. Particulars: in vivo, im, 120 h. It counts as organism-based. An outline of the steps:
as §3

Data set [15] can be described thus: Therapeutic index, ratio of LD50 for rat allografted with rat Walker 256 cells to ED10 for antitumor activity against rat Walker 256 cells intramuscularly allografted in rat. The format is cell-based. Particulars: read-out: TI. An outline of the steps:
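Therapeutic index is LD50/ED10 in the Walker 256 solid tumour system. ED10 is the dose giving a 10% tumour weight reduction, with values extrapolated from dose-response data.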

Data set [16] has as its system L1210. Briefly: In vivo antitumor activity against mouse L1210 cells in prognostic scoring system assessed as survival rate at 0.75 mg/kg, qd administered for 15 days. The format is functional, organism-based. Also on record: dose 0.75 mg/kg. An outline of the steps:
as §1

Data set [17] is described as follows: Toxicity in rat allografted with rat Walker 256 cells intramuscularly. The format is organism-based.
The subject of data set [18] is L1210. Briefly: In vivo antitumor activity against mouse L1210 cells in prognostic scoring system assessed as survival rate at 0.37 mg/kg, qd administered for 15 days. It counts as functional, organism-based. Set-up: dose 0.37 mg/kg. An outline of the steps: as §1
Data set [19] has as its system Musca domestica. Briefly: Toxicity in male house fly assessed as lowest dose required to cause complete sterility administered in sugar. It counts as organism-based. Particulars: in vivo, po.
The test system of data set [20] is W256. Nature of the data set: Antitumor activity against rat Walker 256 cells intramuscularly allografted in rat assessed as tumor growth inhibition at 0.47 mg/kg, qd administered for 5 days relative to control. It counts as functional. Particulars: W256, im, 120 h, route intramuscular, read-out: TGI. An outline of the steps:
as §4

For data set [21], the system named is W256. Nature of the data set: Antitumor activity against rat Walker 256 cells intramuscularly allografted in rat assessed as survival rate at 0.23 mg/kg, qd administered for 5 days. The format is functional, organism-based. Also on record: dose 0.23 mg/kg. An outline of the steps:
as §2

The test system of data set [22] is L1210. Nature of the data set: In vivo antitumor activity against mouse L1210 cells in prognostic scoring system assessed as survival rate at 1.5 mg/kg, qd administered for 15 days. The format is functional, organism-based. Also on record: dose 1.5 mg/kg. An outline of the steps: as §1
Data set [23] concerns Musca domestica. Nature of the data set: Toxicity in male house fly assessed as lowest dose required to cause complete sterility administered in food. The format is organism-based. Particulars: in vivo, po.
For data set [24], the system named is W256. Briefly: Antitumor activity against rat Walker 256 cells intramuscularly allografted in rat assessed as survival rate at 0.95 mg/kg, qd administered for 5 days. The format is functional, organism-based. Set-up: dose 0.95 mg/kg. In outline:
as §2

Data set [25] concerns Rattus norvegicus. Briefly: Toxicity in rat allografted with rat Walker 256 cells intramuscularly assessed as change in body weight at 0.47 mg/kg, qd administered for 5 days. The format is organism-based. To be noted: in vivo, im, 120 h. Also on record: dose 0.47 mg/kg, route intramuscular. In outline:
as §3

Data set [26] relates to W256. Briefly: Antitumor activity against rat Walker 256 cells intramuscularly allografted in rat assessed as tumor growth inhibition at 0.95 mg/kg, qd administered for 5 days relative to control. The format is functional. Particulars: W256, im, 120 h, route intramuscular, read-out: TGI. In outline: as §4
The test system of data set [27] is L1210. Briefly: In vivo antitumor activity against mouse L1210 cells in prognostic scoring system assessed as tumor growth inhibition at 1.65 mg/kg administered 3 doses relative to control. It counts as functional.
Data set [28] has as its system L1210. Briefly: In vivo antitumor activity against mouse L1210 cells in prognostic scoring system assessed as tumor growth inhibition at 100 mg/kg administered as single dose (reference value: 10.9 g). The format is functional. An outline of the steps:
as §1

Data set [29] relates to L1210. Briefly: In vivo antitumor activity against mouse L1210 cells in prognostic scoring system assessed as survival rate at 200 mg/kg administered as single dose. The format is functional, organism-based. Set-up: dose 200 mg/kg. An outline of the steps: as §1
In data set [30] the test system is L1210. Nature of the data set: In vivo antitumor activity against mouse L1210 cells in prognostic scoring system assessed as tumor growth inhibition at 400 mg/kg administered as single dose (reference value: 10.9 g). It counts as functional. In outline:
as §1

Data set [31] deals with L1210. Briefly: In vivo antitumor activity against mouse L1210 cells in prognostic scoring system assessed as survival rate at 400 mg/kg administered as single dose. The format is functional, organism-based. Set-up: dose 400 mg/kg. An outline of the steps:
as §1

The subject of data set [32] is L1210. Briefly: In vivo antitumor activity against mouse L1210 cells in prognostic scoring system assessed as survival rate at 100 mg/kg administered as single dose. The format is functional, organism-based. Set-up: dose 100 mg/kg. An outline of the steps: as §1
For data set [33], the system named is L1210. Nature of the data set: In vivo antitumor activity against mouse L1210 cells in prognostic scoring system assessed as tumor growth inhibition at 200 mg/kg administered as single dose (reference value: 10.9 g). The format is functional. An outline of the steps: as §1
For data set [34], the system named is Musca domestica. Nature of the data set: Toxicity in male house fly at 1% administered in sugar. The format is organism-based. Particulars: in vivo, po.

With `C=CCN(CC=C)P(=O)(N1CC1)N1CC1C` (stereo not given), in data set [1], the inhibition in vivo at 0.37 mg/kg worked out at 117%. Also, the inhibition in vivo at 1.9 mg/kg in data set [2] was found to be 0%. For the same molecule, the result in [3], in [4], in [8], in [12], in data set [16] and in data set [18] was Active. For the same molecule, the result in data set [21], in [22] and in data set [24] was Active. Besides, the Activity in [5] was -8 g; in data set [6], -9 g; in data set [13], -7 g; in data set [14], -13 g; in data set [19], 0.25%; in data set [23], 0.1%. In addition, in [25], the Activity turned out to be 0 g. Further, in data set [7], the inhibition in vivo at 1 mg/kg was found to be 2%. For the same molecule, the T/C in [9] was determined as 189%; in [27], 159%. The inhibition in vivo at 0.23 mg/kg in [10] is 30%. In data set [11], the ED10 stood at 0.52 mg/kg. The selectivity ratio in data set [15] turned out to be 13. This molecule also yielded an LD50 in data set [17] of 7 mg/kg. The inhibition in vivo at 0.47 mg/kg in [20] is 5%. Moreover, in data set [26], the inhibition in vivo at 0.95 mg/kg is 0%.

On to `C=CCN(c1ccccc1)P(=O)(N1CC1)N1CC1`, for which the Activity in data set [28] is on record as 10.5 g; in data set [30], 10.5 g; in [33] it was 10.5 g; in [34], “Non-toxic”. Also, the result in data set [29], in [31] and in data set [32] was Active. The median lethal dose (LD50) in data set [17] was over 300 mg/kg.

For the origin of these results see ChEMBL document CHEMBL3272018, “Synthesis of aziridinylallylaminophosphine oxides and sulfides as potential adjuvant cancer chemotherapeutic agents” (J Med Chem, 1976).
